LEDGF integ inh = blocks HIV-1 LEDGF/p75-dependent DNA integration; TR-FRET IN-LEDGF/p75 DNA integration, Eu/Cy5; inhibition, % at 3.7 µM; 370,000 compounds, 0.64% hits; AID 743269;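 active = inhibition above the screen-wide mean plus 3 SD, cut at about 13% in these data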;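 also: signal is the Cy5 over europium emission ratio at 671 and 618 nm; 0% = plate median of compound wells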
DAGLB inhibitor = blocks human DAGLB lipase activity | Q8NCG7 | HEK293T DAGLB membrane lysate, EnzChek fluorogenic substrate | inhibition, % at 5.17 µM | 340,000 compounds, 0.059% hits | AID 504411; in the data active = inhibition above about 34%;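 also: 0% = enzyme with vehicle and 100% = wells lacking enzyme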
PRMT1 FP inh = PRMT1 (human) inhibition, primary screen. Q99873. recombinant PRMT1, activity-based probe fluorescence polarization. inhibition, % at 2.79 µM. 370,000 compounds, 1.3% hits. AID 652257;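 active = inhibition above about 21% made by adding two undisclosed values, limit read from the data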
Target sequence (Q99873 whole entry, looked up): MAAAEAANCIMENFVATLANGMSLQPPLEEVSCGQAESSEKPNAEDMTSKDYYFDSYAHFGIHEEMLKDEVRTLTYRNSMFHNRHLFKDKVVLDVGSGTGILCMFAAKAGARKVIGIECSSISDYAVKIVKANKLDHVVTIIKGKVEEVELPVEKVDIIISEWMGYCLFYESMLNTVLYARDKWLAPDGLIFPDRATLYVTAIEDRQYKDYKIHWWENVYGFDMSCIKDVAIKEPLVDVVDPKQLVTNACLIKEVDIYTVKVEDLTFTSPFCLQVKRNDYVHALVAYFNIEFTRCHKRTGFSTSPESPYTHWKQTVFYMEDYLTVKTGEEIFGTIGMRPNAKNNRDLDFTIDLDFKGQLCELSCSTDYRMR
HTRA1 inh = HTRA1 (human) protease inhibition | Q92743 | recombinant HTRA1, FP-rhodamine activity-based probe, fluorescence polarization | inhibition, % at 5.96 µM | 340,000 compounds, 0.5% hits; in the data active = inhibition above about 36%;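 also: 0% = enzyme with DMSO and 100% = wells lacking enzyme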
ABHD4 inh = ABHD4 (mouse) inhibition, primary FP screen | Q8VD66 | purified mABHD4, FP-Rh probe fluorescence polarization | inhibition, % at 8.92 µM | 370,000 compounds, 0.54% hits | AID 720543;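 active = inhibition exceeding the mean over every tested compound plus 3 SD, cut at about 30% in these data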;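 also: 0% = plate median of compound wells and 100% = S159A mutant with DMSO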
Target sequence (Q8VD66 whole entry, looked up): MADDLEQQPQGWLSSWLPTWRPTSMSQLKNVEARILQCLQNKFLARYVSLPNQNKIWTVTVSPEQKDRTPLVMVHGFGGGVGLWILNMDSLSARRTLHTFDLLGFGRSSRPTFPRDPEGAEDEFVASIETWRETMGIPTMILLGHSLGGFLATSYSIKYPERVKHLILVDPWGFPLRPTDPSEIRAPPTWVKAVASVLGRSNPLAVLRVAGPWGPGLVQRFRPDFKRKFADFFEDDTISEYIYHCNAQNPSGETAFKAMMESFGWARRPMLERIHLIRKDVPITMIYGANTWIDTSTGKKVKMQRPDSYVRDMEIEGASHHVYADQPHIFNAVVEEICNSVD
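System: mouse ABHD4 enzyme, wild type / Medium: HEPES pH 7.0, NaCl, Pluronic buffer / Reagent: FP-Rh activity-based fluorescent probe / Control set: S159A mutant high control, sample median low control / Detection: fluorescence polarization with parallel and perpendicular emission, 525/598 nm / Schedule: 45 min + 60 min at 25 °C / Compound dosing: 8.92 µM, single dose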
rCAG binder = molecules binding r(CAG) RNA repeats | r(CAG) RNA repeat, TO-PRO-1 dye displacement fluorescence | inhibition, % at 3 µM | 370,000 compounds, 1.3% hits | AID 651821;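 active = inhibition above the plate cutoff, the mean of all test compounds on that plate plus 3 SD, cut at about 35% in these data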;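 also: 0% = DMSO alone and 100% = 100 µM mitoxantrone as full dye displacement; higher means more dye released from RNA so lower well fluorescence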
IN multimer act = activates HIV-1 integrase multimerization in LEDGF counter-screen. shares compounds with LEDGF integ inh. TR-FRET HIV-1 integrase multimerization, biochemical. activation, % at 7.7 µM. 2,000 compounds, 17% hits. AID 1053131; in the data active = activation above about 8.9%
TR-FRET interf = TR-FRET optical interference, LEDGF/p75 integration counter-screen; AID 1053135; shares compounds with LEDGF integ inh; inhibition, % at 7.7 µM; 2,000 tested, under 10 active; TR-FRET optical interference counterscreen, HIV-1 IN multimerization;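 active = inhibition above the mean over all tested compounds plus 3 SD, which no compound reached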;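 also: 0% = integrase with antibodies and DMSO and 100% = antibodies without integrase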
IN-LEDGF confirm = confirmation of HIV-1 LEDGF/p75-dependent integration inhibitors; shares compounds with LEDGF integ inh; AID 1053136; TR-FRET LEDGF/p75-dependent HIV-1 integration, biochemical; 2,000 compounds, 36% hits; inhibition, % at 3.7 µM; in the data active = inhibition above about 14%
Starred values were filed as active, the others as inactive. The list is not random: actives were taken first. Their share in the collection is about 3.2%.

How did CSc1nc2c([nH]1)c(=S)n(C)c(=O)n2C do in these assays?
LEDGF integ inh: 25.9*; DAGLB inhibitor: -2.2; PRMT1 FP inh: -1.6; HTRA1 inh: 4.6; ABHD4 inh: -3.2; rCAG binder: 0.9; IN multimer act: 6.8; TR-FRET interf: -24.1; IN-LEDGF confirm: -10.3

Results for CCCCOc1ccc(C(=O)N/C(=C\c2ccc([N+](=O)[O-])cc2)C(=O)OCc2ccco2)cc1 ?
LEDGF integ inh: 20.7*; DAGLB inhibitor: 0.2; PRMT1 FP inh: -1.4; HTRA1 inh: -11.3; ABHD4 inh: -3.1; rCAG binder: 6.6; IN multimer act: 0.2; TR-FRET interf: -1.2; IN-LEDGF confirm: -2.3

How did CCCC(C)NS(=O)(=O)c1ccc(OC)c(C)c1 (configuration not stated) do in these assays?
LEDGF integ inh: 3.2; DAGLB inhibitor: -1.0; PRMT1 FP inh: 5.2; HTRA1 inh: 0.2; ABHD4 inh: -9.6; rCAG binder: -2.7

What do the screens show for `Cc1cccn2c(=O)c(/C=C(\C#N)C(N)=O)c(N3CCN(Cc4ccc5c(c4)OCO5)CC3)nc12`?
LEDGF integ inh: -3.6; DAGLB inhibitor: 0.1; PRMT1 FP inh: 2.9; HTRA1 inh: -9.8; ABHD4 inh: 5.4; rCAG binder: 0.0

What do the screens show for `COc1cc(O)c(C(C)=O)c(CC(=O)O)c1`?
LEDGF integ inh: 31.3*; DAGLB inhibitor: 0.1; PRMT1 FP inh: 4.5; HTRA1 inh: -7.8; ABHD4 inh: 11.8; rCAG binder: 11.3; IN multimer act: 32.7*; TR-FRET interf: -117.6; IN-LEDGF confirm: 59.4*

Results for Cc1ccc(-c2nc3ccccc3s2)cc1S(=O)(=O)N1CCCC1 ?
DAGLB inhibitor: -10.6; HTRA1 inh: -30.3

How did COc1ccc(NC(=O)CN(C)C(=O)c2ccc(S(=O)(=O)N3CCOCC3)cc2)cc1 do in these assays?
LEDGF integ inh: -2.5; DAGLB inhibitor: 2.9; PRMT1 FP inh: 0.6; HTRA1 inh: 0.7; ABHD4 inh: 4.0; rCAG binder: 1.0

Results for C=CCn1c(SCc2c(F)c(F)c(F)c(F)c2F)nc(O)cc1=O ?
LEDGF integ inh: 1.1; DAGLB inhibitor: -4.9; PRMT1 FP inh: -1.7; HTRA1 inh: -4.0; ABHD4 inh: 0.6; rCAG binder: 7.8

How did CC(=O)c1cccc(-c2ccc3c(=O)[nH]c(Nc4ccccc4)cc3c2)c1 do in these assays?
LEDGF integ inh: 21.2*; DAGLB inhibitor: -9.4; PRMT1 FP inh: -0.2; HTRA1 inh: 13.6; ABHD4 inh: 7.1; rCAG binder: 29.1; IN multimer act: 4.0; TR-FRET interf: -14.4; IN-LEDGF confirm: 71.1*

What do the screens show for `O=C(N1CCCCCC1)N1CCN(C(=O)N2CCOCC2)CC1`?
LEDGF integ inh: 30.7*; DAGLB inhibitor: -2.1; PRMT1 FP inh: 1.8; HTRA1 inh: -4.7; ABHD4 inh: -5.5; rCAG binder: -3.7; IN multimer act: -0.2; TR-FRET interf: 0.8; IN-LEDGF confirm: 0.0

What do the screens show for `COc1ccccc1N(CC(=O)NCc1ccco1)S(=O)(=O)c1ccc(C)cc1`?
LEDGF integ inh: 23.1*; DAGLB inhibitor: 0.7; PRMT1 FP inh: 21.5*; HTRA1 inh: 2.3; ABHD4 inh: 6.0; rCAG binder: 9.8; IN multimer act: 4.5; TR-FRET interf: -16.6; IN-LEDGF confirm: 28.4*

How did CN1CCN(c2ncnc3c2ncn3[C@H]2CN(Cc3ccc(Cl)cc3)C[C@@H](CO)O2)CC1 do in these assays?
LEDGF integ inh: 13.7*; PRMT1 FP inh: -2.1; ABHD4 inh: 2.0; rCAG binder: 1.2; IN multimer act: 0.9; TR-FRET interf: -3.3; IN-LEDGF confirm: -10.1

Results for Cc1cc(NS(=O)(=O)c2ccc(NC(=O)c3ccc(Br)o3)cc2)nc(C)n1 ?
LEDGF integ inh: 4.1; DAGLB inhibitor: 1.4; PRMT1 FP inh: 3.7; HTRA1 inh: 4.1; ABHD4 inh: 8.6; rCAG binder: 4.0

Results for COCc1cccc(-c2csc(C(NC(C)=O)c3ccc(F)c(F)c3)n2)c1 (configuration not stated) ?
LEDGF integ inh: -6.7; PRMT1 FP inh: 2.5; ABHD4 inh: -13.4; rCAG binder: 2.8

What do the screens show for `C/C(=C\C(=O)c1ccc(F)cc1)Nc1ccc(N2CCOCC2)cc1`?
LEDGF integ inh: 22.6*; DAGLB inhibitor: 1.2; PRMT1 FP inh: 5.1; HTRA1 inh: 33.7; ABHD4 inh: 18.5; rCAG binder: 5.7; IN multimer act: 1.8; TR-FRET interf: -9.0; IN-LEDGF confirm: -4.5

How did CC(=O)NNC(=O)c1sc(=S)n(C)c1C do in these assays?
LEDGF integ inh: 21.6*; DAGLB inhibitor: -0.3; PRMT1 FP inh: 2.5; HTRA1 inh: -2.8; ABHD4 inh: 0.8; rCAG binder: 0.5; IN multimer act: 1.0; TR-FRET interf: -5.0; IN-LEDGF confirm: 0.7

What do the screens show for `CCC(CO)Oc1cc(NC(=O)c2cccc([N+](=O)[O-])c2)c2ncn(C(C)C)c2c1` (configuration not stated)?
LEDGF integ inh: 1.6; DAGLB inhibitor: 4.6; PRMT1 FP inh: -2.1; HTRA1 inh: 6.1; ABHD4 inh: 2.6; rCAG binder: -4.5

How did Cc1ccc(Cl)cc1-c1ccc(C=Nc2ccc(N3CCOCC3)cc2)o1 do in these assays?
LEDGF integ inh: 27.8*; DAGLB inhibitor: -1.4; PRMT1 FP inh: 1.2; HTRA1 inh: 9.7; ABHD4 inh: 10.4; rCAG binder: 2.0; IN multimer act: 3.9; TR-FRET interf: -13.8; IN-LEDGF confirm: 11.2

How did COc1ccc(O)c(C(c2c(C)[nH][nH]c2=O)c2c(C)[nH][nH]c2=O)c1 do in these assays?
LEDGF integ inh: 22.2*; DAGLB inhibitor: -23.0; PRMT1 FP inh: 3.4; HTRA1 inh: 22.6; ABHD4 inh: 11.0; rCAG binder: -1.9; IN multimer act: 0.2; TR-FRET interf: -0.6; IN-LEDGF confirm: 12.5

How did Nc1nc(COC(=O)C2CC(=O)N(Cc3ccccc3Cl)C2)nc(Nc2ccccc2)n1 (configuration not stated) do in these assays?
LEDGF integ inh: 18.4*; DAGLB inhibitor: -1.4; PRMT1 FP inh: -3.9; HTRA1 inh: -6.4; ABHD4 inh: -1.0; rCAG binder: -1.3; IN multimer act: 0.2; TR-FRET interf: -0.9; IN-LEDGF confirm: -5.0

How did COc1ccc(OC)c(-n2c(=S)[nH]c3cc(C(=O)N(C)Cc4ccccc4)ccc3c2=O)c1 do in these assays?
LEDGF integ inh: -3.7; DAGLB inhibitor: -0.4; PRMT1 FP inh: 0.3; HTRA1 inh: -1.6; ABHD4 inh: 2.4; rCAG binder: 2.4

Results for CC(=O)Nc1ccc(S(=O)(=O)NC(C)C(=O)OCC(=O)Nc2ccc(F)cc2Cl)cc1 (configuration not stated) ?
LEDGF integ inh: -4.1; DAGLB inhibitor: -1.9; PRMT1 FP inh: -2.3; HTRA1 inh: -2.3; ABHD4 inh: -0.5; rCAG binder: 1.7

Screens as filed in PubChem BioAssay.
